KCNQ1 act = potentiates or activates the human KCNQ1 potassium channel; P51787; CHO-K1 KCNQ1, thallium flux FluxOR fluorescence; hits give high values; B-score at 10 µM; hit rate 0.35% among 310,000; AID 2648;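 active = fluorescence ratio B-score, a plate-corrected score, at least three library SD, with initial intensity B-score within 5 SD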
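Schedule – 37 °C overnight plating, 90-min dark dye load, 20-min compound pretreatment · System – stable KCNQ1 CHO-K1 line · Probe or stimulus – thallium- and potassium-containing depolarizing buffer · Measured by – kinetic FluxOR fluorescence, 10 s baseline plus 110 s post-stimulus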
hERG protect = shields human hERG channel from block by proarrhythmic agents. CHO-hERG, FluxOR thallium flux, dofetilide IC70 present. activation (rescue from dofetilide block), less the hit threshold, % at 10 µM. hit rate 0.51% among 310,000;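 active = activation above the mean of controls blocked by dofetilide plus 5 SD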;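 note: thallium influx through hERG after potassium depolarization seen as dye fluorescence rise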
KCNQ1 inh = blocks the human KCNQ1 potassium channel; P51787; CHO-K1 KCNQ1, FluxOR thallium flux fluorescence; hits give high values; B-score at 10 µM; hit rate 1.3% among 310,000; AID 2642;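 active = compounds whose thallium flux B-score, printed positive for inhibition, exceeds three library SD while starting fluorescence stays within three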;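 note: channel opened by potassium depolarization with thallium stimulus after 20 min compound exposure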
KCNK3 block = human KCNK3 channel inhibition, primary screen; CHO-KCNK3 thallium flux, FluxOR fluorescence; hits give low values; B-score at 10 µM; hit rate 0.84% among 340,000; AID 602410;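 active = B-score under library mean minus 4 SD, starting fluorescence ratio at most library mean plus 5 SD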;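 note: more negative B-score means stronger inhibition of thallium flux through KCNK3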
KCNK9 inh = inhibitors of human KCNK9 two-pore domain potassium channel. hit rate 1.2% among 310,000. HEK293 KCNK9, FluxOR thallium flux fluorescence; hits give low values. Q9NPC2. B-score at 10 µM. AID 488922;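 active = ratio B-score over 3 SD below the library mean, with starting fluorescence within 5 SD of its mean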;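 note: negative B-score means less thallium flux so channel inhibition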
Kir21 block = Kir2.1 (mouse) channel inhibition | P35561 | HEK293-Kir2.1, FluxOR thallium flux fluorescence; hits give low values | B-score at 10 µM | hit rate 0.85% among 310,000 | AID 1672;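 active = fluorescence ratio B-score at or below minus 3 SD of library scores, with starting-brightness B-score within 2 SD, cut at about -4.2 in these data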;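 note: channel flux triggered by added potassium and thallium sulfate stimulus; B-score of peak minus minimum fluorescence over baseline after thallium stimulus; more negative B-score means stronger Kir2.1 block with less thallium influx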
Target sequence (P35561 whole entry, looked up): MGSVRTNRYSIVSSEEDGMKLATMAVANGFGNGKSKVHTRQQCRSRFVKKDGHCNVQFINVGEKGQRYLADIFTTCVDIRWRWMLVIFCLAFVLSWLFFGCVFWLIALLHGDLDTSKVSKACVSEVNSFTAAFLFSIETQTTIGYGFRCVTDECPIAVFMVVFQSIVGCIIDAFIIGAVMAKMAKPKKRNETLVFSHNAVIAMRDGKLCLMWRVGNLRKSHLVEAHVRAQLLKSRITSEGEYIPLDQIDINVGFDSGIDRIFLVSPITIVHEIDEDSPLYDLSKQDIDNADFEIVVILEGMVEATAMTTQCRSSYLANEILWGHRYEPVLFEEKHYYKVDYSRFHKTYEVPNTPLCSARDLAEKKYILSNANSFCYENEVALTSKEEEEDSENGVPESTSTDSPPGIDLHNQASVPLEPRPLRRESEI
KCNK3 inh conf = confirmation of human KCNK3 two-pore domain potassium channel inhibitors | shares compounds with KCNK3 block | CHO-KCNK3 thallium flux, FluxOR fluorescence; 0% buffer, 100% carvedilol maximal block | ratio percent of control, % at 10 µM | hit rate 99% among 2,400 | AID 651638;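 active = ratio percent of control, averaged over triplicates, above buffer control mean plus 5 SD, cut at about 64% in these data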;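 note: ratio is the fluorescence rise from min to max over baseline after thallium stimulus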
KCNK3 noninduced = counter-screen for KCNK3 inhibitors: effect in non-induced cells. non-induced KCNK3 parental cells, FluxOR thallium flux; hits give low values. thallium flux ratio (lower = more inhibition) at 10 µM. hit rate 40% among 2,400. shares compounds with KCNK3 block. AID 651747;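 active = thallium flux ratio, averaged over three wells, more than 5 SD below the buffer control mean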;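 note: host cells are CHO cells without KCNK3 induction; ratio is peak minus trough fluorescence over baseline then normalized to buffer controls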
Starred values were filed as active, the others as inactive; i = inactive; / = no result given. Only some compounds are listed: those with a hit (about 3.7% of all), similar ones and a draw of the others.

SMILES	KCNQ1 act	hERG protect	KCNQ1 inh	KCNK3 block	KCNK9 inh	Kir21 block	KCNK3 inh conf	KCNK3 noninduced
Cc1sc2ncnc(N3CCC(C(=O)Oc4cccc(Cl)c4Cl)CC3)c2c1C	i	-1	i	-9.1*	-8.1*	0.67	96*	i
CN1CCN(CCCNC(=O)CCN2C(=O)COc3ccccc32)CC1	i	-1	i	i	i	-1.8	/	/
O=[N+]([O-])c1ccccc1Nc1c2ccccc2nc2ccccc12	i	-22	i	i	i	0.62	/	/
Cc1cc(O)c(C(C)C)cc1NC(=O)Nc1cc(Cl)ccc1Cl	/	/	/	-12*	/	/	114*	0.16*
COc1cc(Nc2nc3ccccc3nc2NS(=O)(=O)c2ccc([N+](=O)[O-])cc2)cc(OC)c1OC	i	-13	10*	-12*	i	2.4	129*	0.12*
COc1ccc(NC(=O)c2cc(S(=O)(=O)N3CCS(=O)(=O)CC3)ccc2Cl)cc1	i	-6	i	i	i	-1.6	/	/
c1ccc(Cn2nnnc2C(c2cccs2)N2CCCCCC2)cc1 (stereo unspecified)	i	-6	i	-10*	i	-1.4	116*	0.13*
Cc1cc(C)c(-c2cc(NC(=O)COC(=O)c3ccc(CO)cc3)n(-c3ccccc3)n2)cc1C	i	-10	i	i	i	0.28	/	/
Cc1ccc(C(C)C)c(OCCNS(C)(=O)=O)c1	i	-4	i	i	i	-0.3	/	/
CC(C)CCN1CCN(C2CSCCSC2)CC1CCO (stereo unspecified)	i	-6	i	i	i	1.8	/	/
CS(=O)(=O)Nc1ccccc1C(=O)NCCSc1ccc(Cl)cc1	i	-13	i	i	i	-3.7	/	/
Cc1ccc(NS(=O)(=O)c2ccc(-c3cnc(C4CC4)o3)cc2)c(C)c1	i	-6	i	-10*	i	0.68	132*	0.14*
CN(C(=O)c1cccc(NC(=O)Cc2ccc(NC(=O)C3CCCN(S(=O)(=O)c4cccc([N+](=O)[O-])c4)C3)cc2)c1)C1CCCCC1 (stereo unspecified)	/	/	/	i	/	/	/	/
O=C(NN1C(=O)C2C3c4ccccc4C(c4ccccc43)[C@@H]2C1=O)c1ccccc1 (stereo partly specified)	i	1	i	i	i	-0.57	/	/
O=C(NC(Cc1ccccc1)c1ccc2c(c1)OCCCO2)c1ccccc1F (stereo unspecified)	i	-9	i	i	i	0.58	/	/
O=C(Nc1cccc(-c2nc3ccccc3[nH]2)c1)c1ccccn1	i	-10	i	-13*	-7.1*	1.8	109*	i
CCOC(=O)c1ccc(NC(=O)NNS(=O)(=O)c2cc(OC)ccc2OC)cc1	i	-6	i	i	i	1.5	/	/
Cc1ccccc1Nc1nc(N)nc(-c2oc3ccccc3c2C)n1	i	-15	i	-10*	-14*	0.19	117*	0.16*
Cc1onc(-c2ccc(Cl)cc2Cl)c1-c1csc(COc2ccccc2)n1	i	-4	i	-9.6*	i	-0.45	101*	0.15*
COc1ccccc1NC(=O)c1ccc(COc2ccccc2OC)cc1	i	-8	i	-8.8*	i	-0.02	103*	i
O=C(NCc1ccccc1Cl)C(=O)c1cn(CC(=O)N2CCOCC2)c2ccccc12	i	-6	i	i	i	-0.13	/	/
O=C1OC[C@H](Cc2ccc3c(c2)OCO3)/C1=C\c1ccc2c(c1)OCO2	i	-11	i	-9.7*	i	0.33	133*	i
Cc1cc(-c2cccc([N+](=O)[O-])c2)nc2ccc3ccccc3c12	i	-5	i	i	i	-0.19	/	/
CCO[C@H]1OC(C(N)=O)=C[C@@H](c2ccccc2)[C@@H]1CCCO	i	-6	i	i	i	0.3	/	/
CCOC(=O)/C(C#N)=C/c1c(N2CCN(c3ccc(OC)cc3)CC2)nc2c(C)cccn2c1=O	i	-8	i	-12*	i	-0.02	83*	0.15*
SMILES	KCNQ1 act	hERG protect	KCNQ1 inh	KCNK3 block	KCNK9 inh	Kir21 block	KCNK3 inh conf	KCNK3 noninduced
Cc1ccc(C)c(N2CCN(C(=O)CCc3nc(-c4ccccc4Cl)no3)CC2)c1	/	/	/	i	/	/	/	/
COc1cc(C(=O)NCC2CCCO2)ccc1OCc1ccc(Cl)cc1Cl (stereo unspecified)	i	-13	i	i	i	1.3	/	/
Cc1cc(C)cc(OC(C)C(=O)Nc2ccccc2C(=O)NCc2cccnc2)c1 (stereo unspecified)	i	-8	i	-9.7*	i	-0.71	84*	0.16*
CCCCN1C(=O)C(C(=O)OCC)CC2=C1CCCC2=O (stereo unspecified)	/	/	/	i	/	/	/	/
CC(=O)Nc1ccc(Oc2cc(C#N)c(C#N)cc2N2CCCCCC2)cc1	/	/	/	-13*	/	/	120*	i
N#Cc1c(N)nc(SCC(=O)OCc2ccccc2)c(C#N)c1-c1ccco1	i	-8	i	-11*	i	-0.79	87*	i
CCC(C)NS(=O)(=O)c1ccc(OCC(=O)N2CCC(C)CC2)cc1 (stereo unspecified)	i	-2	i	i	i	0.05	/	/
Cc1cccc(-c2ncc(S(=O)(=O)C(C)(C)C)c(N)n2)c1	i	-5	i	i	i	1.1	/	/
CC(C)(C)c1cc(C(=O)NNc2cc(C(F)(F)F)ccc2Cl)n(Cc2ccccc2)n1	i	-10	8*	-19*	i	1.9	139*	0.13*
Cn1c(=O)oc2cc(S(=O)(=O)CCC(=O)N3CCN(c4ccccc4F)CC3)ccc21	i	-3	i	i	i	-2.3	/	/
Cc1nn(CCCC(=O)Nc2cc(Oc3ccc(F)cc3)cc([N+](=O)[O-])c2)c(C)c1[N+](=O)[O-]	i	-9	i	-8.9*	i	-0.55	125*	i
Cc1cc(Cl)ccc1NC(=S)NCc1ccccc1	i	-1	i	-9.5*	i	0.3	87*	i
COC(=O)c1nn(-c2ccccc2)c(Cl)c1/C=N/O	i	-20	i	i	i	1.7	/	/
COc1ccc(S(=O)(=O)N2CCCOC2CNC(=O)C(=O)NC2CCCC2)cc1 (stereo unspecified)	i	-3	i	i	i	-0.61	/	/
N#Cc1cc2cc3ccccc3nc2n2c(=O)c3ccccc3nc12	i	-9	i	-9.6*	i	-2.5	122*	0.12*
Cc1ccc(C2C3C(=O)N(c4ccccc4)C(=O)C3N3CCCN23)cc1 (stereo unspecified)	i	-8	i	i	i	0.24	/	/

Source: PubChem (Johns Hopkins Ion Channel Center)
